In ChEMBL document CHEMBL2157991, “Synthesis and pharmacological evaluation of 2,4-dinitroaryldithiocarbamate derivatives as novel monoacylglycerol lipase inhibitors” (J Med Chem, 2012):
Where a chain is given by its changes, count along the chain named. The source made the active and inactive calls. The rule behind the calls is not given here.

Experiments:
[1] = target: T1, Monoglyceride lipase (Homo sapiens) (UniProt Q99685); experiment: Irreversible inhibition of MAGL at 10^-8.5 M measured after 300 times dilution
T1 sequence (whole entry): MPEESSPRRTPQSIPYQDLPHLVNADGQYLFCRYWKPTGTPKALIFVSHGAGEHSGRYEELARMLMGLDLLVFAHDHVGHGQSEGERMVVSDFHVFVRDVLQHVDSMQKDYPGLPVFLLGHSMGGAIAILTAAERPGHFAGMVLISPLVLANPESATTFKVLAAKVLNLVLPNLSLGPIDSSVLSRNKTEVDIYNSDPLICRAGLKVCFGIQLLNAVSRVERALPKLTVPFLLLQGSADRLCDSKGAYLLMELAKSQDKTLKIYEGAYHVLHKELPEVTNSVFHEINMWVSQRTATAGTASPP
How it was run: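 Pure MAGL (105 ng, 20 μL) incubated 30 min at room temperature with inhibitor at 10−3 to 10−6 M or DMSO, then diluted 300-fold in Tris pH 8.0; after 15 min, aliquot assayed with [3H]-2-OG by standard protocol; same nominal post-dilution concentrations also assayed directly; percent of control, one-way ANOVA with Dunnett's test.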

Homo sapiens = organism: Homo sapiens; experiment: Selectivity ratio of IC50 for human recombinant FAAH to IC50 for human recombinant MAGL
[2] = system: T2, Monoglyceride lipase (Homo sapiens), Q99685 [C208A,C242A]; experiment: Inhibition of human MAGL C208A/C242A mutant expressed in Escherichia coli in presence of DTT
T2 sequence (whole entry): T1 sequence (whole entry) with C208A, C242A

[3] = target: T3, Monoglyceride lipase (Mus musculus) (UniProt O35678); experiment: Inhibition of MAGL in mouse B16 cells assessed as increase in 2-arachidonoylglycerol level at 10 uM after 8 hrs by isotope dilution HPLC-MS method; assay type: cell-based
T3 sequence (whole entry): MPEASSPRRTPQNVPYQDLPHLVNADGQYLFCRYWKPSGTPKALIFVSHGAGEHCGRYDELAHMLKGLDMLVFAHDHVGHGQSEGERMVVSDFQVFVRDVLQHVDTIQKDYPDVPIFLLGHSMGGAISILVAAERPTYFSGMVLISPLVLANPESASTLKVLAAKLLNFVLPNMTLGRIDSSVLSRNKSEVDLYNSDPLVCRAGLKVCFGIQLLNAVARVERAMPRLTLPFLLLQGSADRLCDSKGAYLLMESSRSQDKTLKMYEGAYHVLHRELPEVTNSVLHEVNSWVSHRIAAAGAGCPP
How it was run: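 Murine B16 melanoma cells (MEMα, 10% FBS, 37 °C, 5% CO2), 5 × 10^6 cells/condition seeded 12 h, then exposed 8 h to 10 μM inhibitor or 0.1% DMSO in 1% FBS medium; cells plus medium extracted with chloroform–methanol with d5-2-AG, silica SPE cleanup, 2-AG quantified by APCI-positive HPLC–MS isotope dilution, normalized to vehicle.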

[4] = target: T1, Monoglyceride lipase (Homo sapiens); experiment: Inhibition of MAGL at 10^-4.5 to 10^-5 M after 30 mins by liquid scintillation counter in presence of DTT
How it was run: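 Purified MAGL (3 ng; Tris pH 8.0, 50 mM, 0.1% BSA) preincubated 10 min at room temperature with inhibitor at 10−4.5 and 10−5 M or DMSO; DTT (10−2 M) then added, 15 min at 37 °C, before [3H]-2-OG hydrolysis assay as standard; activity normalized to respective control, n analysed by one-way ANOVA with Bonferroni test.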

For CC(C)(C)c1ccc(CN2CCN(C(=S)Sc3ccc([N+](=O)[O-])cc3[N+](=O)[O-])CC2)cc1, the inhibition [1] was “Active”, the Ratio IC50 (Homo sapiens) was 11 and the inhibition [2] was “Active”. The inhibition [3] was “Active” and the inhibition [4] was “inactive”.
